The source of these data is ChEMBL document CHEMBL3351758, “Inhibition of cancer-associated mutant isocitrate dehydrogenases: synthesis, structure-activity relationship, and selective antitumor activity” (J Med Chem, 2014).

The target in data set [1] is Isocitrate dehydrogenase [NADP] cytoplasmic (Homo sapiens, UniProt O75874, R132H). Put plainly: Inhibition of human IDH1 R132H mutant expressed in Escherichia coli BL21-CodonPlus assessed as reduction in NADPH consumption.
Data set [2] is described as follows: Cytotoxicity against human HT1080 cells up to 30 uM. In kind it is cell-based. The following applies: ht-1080.
Data set [3] can be described thus: Inhibition of neurosphere formation of […] BXD4687 cells by CCK8 assay. Format: functional, cell-based. In a few lines: (§1)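 Neurosphere cultures grown serum-free at 37 °C, 5% CO2 (neurobasal medium, N2/B27, bFGF and EGF 50 ng/mL each, penicillin/streptomycin). BXD lines come from patient-tumour orthotopic xenografts; BT-142 carries endogenous IDH1 R132H and gets extra supplements (PDGF-AA, insulin, transferrin, others). 2000 cells/well were exposed to 0.002, 0.02, 0.2, 2 or 20 μM for up to 13 days. CCK-8 viability was read on days 4, 7, 10 and 13.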
(In general: Tetrazolium dyes change colour on reduction, which living cells bring about.)

A short description of data set [4]: Inhibition of neurosphere formation of human BT142 cells by CCK8 assay. Format: functional, cell-based. The gist of the method: as §1
Data set [5] can be described thus: Inhibition of cell proliferation of human WI38 cells by CCK8 assay. Format: functional, cell-based. The note with it: WI-38.
The nature of data set [6]: Inhibition of neurosphere formation of […] BXD3752 cells by CCK8 assay. In kind it is functional, cell-based. In a few lines:
as §1

Data set [7] concerns the target Isocitrate dehydrogenase [NADP] cytoplasmic (Homo sapiens, UniProt O75874). Put plainly: Inhibition of wild type human IDH1 expressed in Escherichia coli BL21-CodonPlus assessed as NADPH production.
Data set [8] relates to MDCK. The data set can be described thus: Permeability from basolateral to apical side in MDCK cells expressing MDR1 at 10 uM incubated at 37 degC for 90 mins by LC/MS/MS method. Format: ADME, cell-based, Canis lupus familiaris. The note with it: dog, 1.5 h. The gist of the method: (§2)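 MDCK-MDR1 monolayers were used 3–4 days after seeding on 0.4 μm Transwell filters, only if TEER exceeded 1000 Ω·cm² before and after the run. They were preincubated 30 min in HBSS with 50 mM HEPES, pH ≈ 7.4. Donor got 10 μM compound (final, 0.1% DMSO), then 90 min at 37 °C. Both sides were sampled and quantified by LC-MS/MS SRM. Papp = dQ/dt/(A·C0).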

The subject of data set [9] is MDCK. The data set can be described thus: Permeability from apical to basolateral side in MDCK cells expressing MDR1 at 10 uM incubated at 37 degC for 90 mins by LC/MS/MS method. In kind it is ADME, cell-based, Canis lupus familiaris. The following applies: dog, 1.5 h. In a few lines:
as §2

The nature of data set [10]: Selectivity index, ratio of EC50 for human BXD3752 cells to EC50 for human BT142 cells.
Data set [11] can be described thus: Selectivity index, ratio of EC50 for human BXD4687 cells to EC50 for human BT142 cells.
The test system of data set [12] is MDCK. Put plainly: Efflux ratio, ratio of permeability from basolateral side over apical to basolateral side in MDCK cells expressing MDR1 at 10 uM incubated at 37 degC for 90 mins by LC/MS/MS method. The note with it: dog, 1.5 h. In kind it is ADME, cell-based, Canis lupus familiaris. The gist of the method:
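MDCK-MDR1 monolayers (passage 24–33, seeded at 60000 cells/cm² on Transwell filters) were used 3–4 days post-seeding if TEER stayed >1000 Ω·cm². After 30 min preincubation in HBSS/50 mM HEPES pH ≈7.4, compound was added to the donor side (10 μM initial, 0.1% DMSO) A→B or B→A, 37 °C, 90 min. LC-MS/MS SRM quantification; Papp = dQ/dt/(A·C0).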

Data set [13] in a line: Inhibition of neurosphere formation of human BT142 cells at 20 uM by CCK8 assay. Format: functional. In a few lines:
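BT-142 glioma cells (endogenous IDH1 R132H) grown as neurospheres in serum-free neurobasal/N2/B27 medium with bFGF, EGF, PDGF-AA and other supplements. 2000 cells/well treated for up to 13 days. Viability by CCK-8 at days 4, 7, 10 and 13.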

Data set [14] in a line: Inhibition of neurosphere formation of human BT142 cells at 2 uM by CCK8 assay. Format: functional. The gist of the method: as §1

Sequence of Isocitrate dehydrogenase [NADP] cytoplasmic (Homo sapiens, UniProt O75874, R132H) (O75874 2-414 R132H limits assumed): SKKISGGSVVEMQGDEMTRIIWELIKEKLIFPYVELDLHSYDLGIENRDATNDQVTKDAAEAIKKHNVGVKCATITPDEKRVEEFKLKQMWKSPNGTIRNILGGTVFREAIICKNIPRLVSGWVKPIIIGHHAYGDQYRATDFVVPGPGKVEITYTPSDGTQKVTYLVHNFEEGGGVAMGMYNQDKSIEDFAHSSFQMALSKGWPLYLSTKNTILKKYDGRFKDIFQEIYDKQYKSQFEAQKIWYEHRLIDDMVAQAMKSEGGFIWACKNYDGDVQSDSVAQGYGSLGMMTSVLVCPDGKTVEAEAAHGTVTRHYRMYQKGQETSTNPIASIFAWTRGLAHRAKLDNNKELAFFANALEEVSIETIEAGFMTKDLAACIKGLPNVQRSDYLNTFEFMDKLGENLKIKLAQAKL
Sequence of Isocitrate dehydrogenase [NADP] cytoplasmic (Homo sapiens, UniProt O75874) (O75874 whole entry): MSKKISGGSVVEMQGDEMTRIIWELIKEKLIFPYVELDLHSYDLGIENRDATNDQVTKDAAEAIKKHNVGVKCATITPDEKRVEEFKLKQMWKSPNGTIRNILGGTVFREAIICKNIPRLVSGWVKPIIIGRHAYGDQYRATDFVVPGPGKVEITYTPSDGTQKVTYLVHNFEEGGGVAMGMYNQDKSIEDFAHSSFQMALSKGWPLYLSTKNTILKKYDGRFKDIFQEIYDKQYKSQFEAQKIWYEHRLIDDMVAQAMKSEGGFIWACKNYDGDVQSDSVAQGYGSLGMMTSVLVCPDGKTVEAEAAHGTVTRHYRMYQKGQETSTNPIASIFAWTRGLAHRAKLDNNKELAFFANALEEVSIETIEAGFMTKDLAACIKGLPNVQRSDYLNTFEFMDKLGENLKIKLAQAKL

The term Ki denotes a measure of affinity in units of concentration, obtained from inhibition or displacement. With `Cc1cc(C2CCCCC2)n(O)c(=O)c1` [CICLOPIROX], the Ki in data set [1] is above 50 µM. With `Cc1cc(Cc2cccc(C(=O)O)c2)n(O)c(=O)c1`, in data set [1], the Ki was above 50 µM. In the case of `Cc1cc(Cc2ccc(O)cc2)n(O)c(=O)c1`, the Activity entry in data set [2] is “Non-toxic”.

As to `COc1ccc(Cc2cc(C)cc(=O)n2O)cc1`, the Ki in data set [1] is 0.56 µM. In the case of `O=C(NO)c1ccc(=O)n(O)c1`, in [1], the Ki was above 50 µM. `Cc1cc(Cc2cccc3cc(O)ccc23)n(O)c(=O)c1`: the Ki in data set [1] amounted to 27.5 µM.

Turning to `CC(c1ccccc1)c1cccc(=O)n1O` (configuration not stated), in data set [1], the Ki was above 50 µM. With `Cc1cc(Cc2ccccc2O)n(O)c(=O)c1`, in data set [1], the Ki turned out to be 0.65 µM. Consider `O=c1ccc(CCCc2ccccc2)cn1O`, for which the Ki in [1] is above 50 µM. What is called EC50 is the concentration at which the effect is half-maximal. Higher therefore signals weaker potency. `Cc1cc(Cc2cccc(O)c2)n(O)c(=O)c1`: in data set [2], the Activity result was “Non-toxic”. For the same compound, the EC50 in [3] is 7.5 µM; in data set [4], 1.8 µM; in data set [5] it was above 50 µM; in data set [6] it was 6.2 µM. In addition, the figures for the Ki in data set [1] and in [7] were 0.14 µM and above 30 µM, respectively. On to `COc1ccc2c(Cc3cc(C)cc(=O)n3O)cccc2c1`, for which the Ki in data set [1] is 40.5 µM. In the case of `Cc1cc(Cc2ccccc2)n(N)c(=O)c1`, the Ki in data set [1] was 3.8 µM. `Cc1cc(Cc2ccccc2)n(O)c(=O)c1`: the Activity result in data set [2] was “Non-toxic”. Moreover, the EC50 came out at 6.8 µM in data set [3], 0.37 µM in data set [4] and 5.9 µM in [6]. For the same compound, the permeability in the data set on MDCK [8] worked out at 6.34 ×10⁻⁶ cm/s; in the data set on MDCK [9], 5.45 ×10⁻⁶ cm/s. Turning to `O=c1ccc(CCc2ccccc2)cn1O`, the Ki in data set [1] was above 50 µM.

Turning to `CC(C)c1cc(Cc2ccccc2)n(O)c(=O)c1`, the Activity entry in data set [2] is on record as “Non-toxic”. `Cc1cc(C)cc(Cc2cc(C)cc(=O)n2O)c1`: the inhibition constant Ki in [1] amounted to 3.1 µM.

In the case of `O=C(NCc1ccccc1)c1ccc(=O)n(O)c1`, the Ki in [1] is above 50 µM.

With `Cc1cc(Cc2ccc(Oc3ccccc3)cc2)n(O)c(=O)c1`, the Ki in [1] stood at 0.75 µM.

As to `O=c1ccc(Oc2ccccc2)cn1O`, the Ki in [1] amounted to 46 µM.

Turning to `Cc1cc(Cc2cccc(C(N)=O)c2)n(O)c(=O)c1`, in [1], the Ki stood at 8.5 µM. Turning to `Cc1cc(Cc2cccc(-c3ccccc3)c2)n(O)c(=O)c1`, in [1], the Ki is 0.6 µM. With `O=c1ccc(-c2ccccc2)cn1O` [1-HYDROXY-5-PHENYLPYRIDIN-2(1H)-ONE], in data set [1], the Ki stood at 50 µM. Turning to `Cc1cc(C)n(O)c(=O)c1` [METIPIROX], the Ki in data set [1] is above 50 µM. For `COc1ccc(-c2ccc(Cc3cc(C)cc(=O)n3O)cc2)cc1`, in [2], the Activity entry was “Non-toxic”. The EC50 in data set [3] was 7.6 µM; in [4], 0.26 µM; in [5] it was above 50 µM; in data set [6], 2.8 µM. Also, the “Ratio EC50” value in [10] and in [11] was above 10 each time. The Ki in data set [1] came to 0.34 µM; in data set [7], 14 µM.

Consider `COc1ccccc1Cc1cc(C)cc(=O)n1O`, for which the Ki in data set [1] worked out at 0.49 µM. In the case of `Cc1ccn(O)c(=O)c1Cc1ccccc1`, the Ki in [1] came out at 9.5 µM. With `O=C(Cc1ccccc1)Nc1ccc(=O)n(O)c1`, in data set [1], the Ki is above 50 µM. For `CC(=O)OCc1cc(Cc2ccccc2)n(O)c(=O)c1`, the Ki in data set [1] is 4.5 µM. Regarding `O=C(NO)c1cccc(=O)n1O`, the Ki in [1] was 4.5 µM; in data set [7], above 50 µM.

Take `COc1cccc(Cc2cc(C)cc(=O)n2O)c1`: the Activity entry in data set [2] was “Non-toxic”. The EC50 in data set [3] was 1.2 µM; in data set [4], 0.63 µM; in data set [5] it was above 50 µM; in data set [6] it was 2.5 µM. Further, the permeability was determined as 8.88 ×10⁻⁶ cm/s in the data set on MDCK [8] and 5.39 ×10⁻⁶ cm/s with MDCK [9]. The Ratio in the data set with MDCK [12] turned out to be 1.7. Further, the Ki in data set [1] was 0.15 µM; in data set [7], above 30 µM. For the compound `O=c1cc(CO)cc(Cc2ccccc2)n1O`, the Ki in data set [1] is 5.6 µM.

Consider `Cc1cc(Cc2cccc(F)c2)n(O)c(=O)c1`, for which the Ki in [1] is 2.2 µM. `Cc1cc(Cc2c(F)c(F)c(F)c(F)c2F)n(O)c(=O)c1`: the Ki in data set [1] was found to be 2.2 µM. With `Cc1cc(Cc2cc3ccccc3s2)n(O)c(=O)c1`, the Ki in data set [1] worked out at 22.5 µM.

As for `Cc1cc(Cc2cccc3ccccc23)n(O)c(=O)c1`, the inhibition constant Ki in data set [1] amounted to 0.95 µM. As to `Cc1cc(Cc2cc(-c3ccccc3)cc(-c3ccccc3)c2)n(O)c(=O)c1`, the Ki in data set [1] was 0.3 µM. On to `O=c1cccc(CCc2ccccc2)n1O`, for which, in data set [1], the Ki worked out at 10 µM. On to `O=c1cc(O)cc(Cc2ccccc2)n1O`, for which the Activity result in data set [2] is “Non-toxic”. The Ki in [1] was determined as 0.38 µM.

`Cc1cc(Cc2cccc(C#N)c2)n(O)c(=O)c1`: in [1], the Ki is 1.6 µM.

Turning to `Cc1cc(COc2ccccc2)n(O)c(=O)c1`, the Ki in data set [1] amounted to 0.87 µM. As to `O=c1cccc(-c2ccccc2)n1O`, the Ki in data set [1] is above 50 µM. Turning to `Cc1cc(Cc2ccc(C(F)(F)F)cc2)n(O)c(=O)c1`, the Ki in data set [1] turned out to be 3.2 µM. On the same count and under the same terms, next, `Cc1cc(Cc2ccsc2)n(O)c(=O)c1`: 0.95 µM; `Cc1cc(Cc2ccc(C#N)cc2)n(O)c(=O)c1`: 12.5 µM. On to `Cc1cc(Cc2ccc(-c3ccc(O)cc3)cc2)n(O)c(=O)c1`, for which, in data set [2], the Activity result is listed as “Non-toxic”. Moreover, the EC50 is 16 µM in data set [3], 0.69 µM in data set [4], above 50 µM in data set [5] and 5.1 µM in data set [6]. The Ki came to 0.25 µM in data set [1] and 15.2 µM in [7]. As to `Cc1ccn(O)c(=O)c1Cc1cccc(O)c1`, the Ki in data set [1] stood at 13.6 µM.

Take `O=c1cccc(Cc2ccccc2)n1O`: the Activity result in data set [2] was “Non-toxic”. In the case of `Cc1cc(Cc2ccc(-c3cccc(O)c3)cc2)n(O)c(=O)c1`, the Ki in [1] came out at 0.27 µM. As to `COc1cccc(-c2ccc(Cc3cc(C)cc(=O)n3O)cc2)c1`, in [2], the Activity entry is given as “Non-toxic”. Besides, the figures for the Ki in data set [1] and in [7] were 0.14 µM and 13 µM, respectively. In the case of `COc1cc(Cc2ccccc2)n(O)c(=O)c1`, the Ki in data set [1] turned out to be 5.5 µM. Regarding `Cn1nnc2c(C(N)=O)ncn2c1=O` [TEMOZOLOMIDE], the EC50 in [3], in data set [4] and in [6] was above 50 µM throughout. Regarding `COC(=O)c1ccc(CCc2cccc(=O)n2O)cc1`, in [1], the Ki was found to be 27 µM. Regarding `COc1cccc(Cc2c(C)ccn(O)c2=O)c1`, in [1], the Ki worked out at 16.2 µM. The inhibition is the relative decrease from the control value, in per cent. The low end stands for little suppression, the high end for strong suppression. With `Cc1ccccc1C(C(=O)NC1CCCCC1)N(C(=O)Cn1ccnc1C)c1cccc(F)c1` (configuration not stated), the EC50 is above 20 µM in data set [3], above 20 µM in data set [4], above 50 µM in data set [5] and above 20 µM in data set [6]. The compound further registered an inhibition at 20 µM in data set [13] of 40%. Moreover, the permeability with MDCK [8] worked out at 10.4 ×10⁻⁶ cm/s; in the data set with MDCK [9] it was 0.15 ×10⁻⁶ cm/s. Besides, the Ratio in the data set on MDCK [12] was found to be 72.6. In data set [14], this compound yielded an inhibition at 2 µM of 40%.
